A word on the IC50: it is the midpoint of a concentration-inhibition curve.

The first assay concerns the target T1, Prostaglandin D2 receptor 2 (Homo sapiens, UniProt Q9Y5Y4).
T1 sequence (Q9Y5Y4 whole entry): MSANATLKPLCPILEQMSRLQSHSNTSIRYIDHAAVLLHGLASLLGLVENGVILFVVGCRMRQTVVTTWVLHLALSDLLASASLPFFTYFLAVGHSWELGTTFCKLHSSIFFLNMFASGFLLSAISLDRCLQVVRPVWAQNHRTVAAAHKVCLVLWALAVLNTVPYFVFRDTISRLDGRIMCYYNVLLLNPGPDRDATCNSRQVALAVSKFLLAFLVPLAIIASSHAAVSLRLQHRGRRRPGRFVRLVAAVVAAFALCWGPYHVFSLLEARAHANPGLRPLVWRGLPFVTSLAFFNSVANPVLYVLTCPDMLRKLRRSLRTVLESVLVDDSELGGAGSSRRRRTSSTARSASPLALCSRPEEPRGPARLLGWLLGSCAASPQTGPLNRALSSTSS
The experiment in a line: Displacement of [3H]PGD2 from human CRTh2 receptor. The method, boiled down:
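Human CRTh2 binding assay run in assay buffer. IC50 reported as the mean of at least three experiments.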
A general note: In a radioligand displacement assay an active substance lowers the binding of a labelled ligand.
Regarding `CCCCN(C(=O)/C(C#N)=C/c1cn(CC(=O)O)c2ccccc12)c1ccccc1`, the IC50 stood at 20 nM. Same read-out and setting: the result for `Cc1ccc2c(/C=C(\C#N)C(=O)N(C)c3ccccc3)cn(CC(=O)O)c2c1` reads 690 nM; that for `N#C/C(=C\c1cn(CC(=O)O)c2ccccc12)C(=O)N(Cc1ccccc1)c1ccccc1`, 30 nM. Still for that read-out and setting: in the case of `CN(C(=O)/C(C#N)=C/c1cn(CC(=O)O)c2ccccc12)c1ccccc1` it was 15 nM. On the same count and under the same terms, in the case of `N#C/C(=C\c1cn(CCCC(=O)O)c2ccccc12)C(=O)Nc1ccccc1` it was 2600 nM. `CN(C(=O)/C(C#N)=C/c1cn(CC(=O)O)c2cc(F)ccc12)c1ccccc1` yielded an IC50 of 45 nM. On the same count and under the same terms, the result for `N#C/C(=C\c1cn(CC(=O)O)c2ccccc12)C(=O)Nc1cccc(Br)c1` reads 500 nM; that for `CN(C(=O)/C(C#N)=C/c1cn(CC(=O)O)c2c(F)cccc12)c1ccccc1`, 100 nM. On the same count and under the same terms, in the case of `N#C/C(=C\c1cn(CC(=O)O)c2ccccc12)C(=O)N1CCc2ccccc21` it was 60 nM. On the same count and under the same terms, the result for `N#C/C(=C\c1cn(CC(=O)O)c2ccccc12)C(=O)Nc1ccccc1` reads 430 nM; that for `CN(C(=O)/C(C#N)=C/c1cn(CC(=O)O)c2cccc(Cl)c12)c1ccccc1`, 5 nM. `Cc1cccc2c1c(/C=C(\C#N)C(=O)N(C)c1ccccc1)cn2CC(=O)O` showed an IC50 of 10 nM. On the same count and under the same terms, in the case of `N#C/C(=C\c1cn(CC(=O)O)c2ccccc12)C(=O)N(CCc1ccccc1)c1ccccc1` it was 10 nM. Same read-out and setting: in the case of `O=C(O)Cn1c2ccccc2c2cc(C(=O)Nc3ccccc3)ccc21` it was 490 nM; in that of `Cc1cccc2c(/C=C(\C#N)C(=O)N(C)c3ccccc3)cn(CC(=O)O)c12`, 140 nM.

In the case of `CN(C(=O)/C(C#N)=C/c1cn(CC(=O)O)c2ccc(Cl)cc12)c1ccccc1`, the IC50 was 7 nM. On the same count and under the same terms, the result for `CN(C(=O)/C(C#N)=C/c1cn(CC(=O)O)c2c(Cl)cccc12)c1ccccc1` reads 50 nM; that for `O=C(O)Cn1c2c(c3ccccc31)CC(C(=O)Nc1ccccc1)CC2` (racemic), 145 nM. On the same count and under the same terms, the result for `C/C(=C(/C#N)C(=O)Nc1ccccc1)c1cn(CC(=O)O)c2ccccc12` reads 510 nM; that for `N#C/C(=C\c1cn(CC(=O)O)c2ccccc12)C(=O)N(c1ccccc1)C1CCCCC1`, 30 nM. The same measure, in the same setting: the result for `O=C(O)Cn1c2c(c3ccccc31)CN(C(=O)Cc1ccccc1)CC2` reads 200 nM. The compound `CN(C(=O)/C(C#N)=C/c1cn(CC(=O)O)c2cccc(F)c12)c1ccccc1` displayed an IC50 of 10 nM. On the same count and under the same terms, in the case of `O=C(O)Cn1cc(/C=C/C(=O)Nc2ccccc2)c2ccccc21` it was 4400 nM. Same read-out and setting: in the case of `CC(=O)N1CCc2c(c3ccccc3n2CC(=O)O)C1` it was 1600 nM. On the same count and under the same terms, in the case of `O=C(O)Cn1cc(/C=C(\Cl)C(=O)Nc2ccccc2)c2ccccc21` it was 560 nM; in that of `O=C(O)Cn1c2c(c3ccccc31)CN(C(=O)Nc1ccccc1)CC2`, 430 nM; in that of `CN(C(=O)/C(C#N)=C/c1cn(CC(=O)O)c2ccc(F)cc12)c1ccccc1`, 10 nM. On to `N#C/C(=C\c1cn(CC(=O)O)c2ccccc12)C(=O)N1Cc2ccccc2Cc2ccccc21`, for which the IC50 is 7 nM. Same read-out and setting: in the case of `Cc1ccc2c(c1)c(/C=C(\C#N)C(=O)N(C)c1ccccc1)cn2CC(=O)O` it was 7 nM. `N#C/C(=C\c1cn(CCC(=O)O)c2ccccc12)C(=O)Nc1ccccc1` displayed an IC50 of 5900 nM. For the compound `CCCCCC(=O)N1CCc2c(c3ccccc3n2CC(=O)O)C1`, the IC50 amounted to 210 nM. On the same count and under the same terms, the result for `CN(C(=O)/C(C#N)=C/c1cn(CC(=O)O)c2cc(Cl)ccc12)c1ccccc1` reads 290 nM.

The target of the next assay is T1, Prostaglandin D2 receptor 2. The experiment in a line: Antagonist activity at PGD2-induced human CRTh2 receptor activation expressed in HEK293 cells assessed as intracellular Ca2+ liberation by FLIPR assay. It counts as functional, cell-based. The method, boiled down:
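HEK-293 cells stably expressing human CRTh2 were stimulated with PGD2. Antagonism of intracellular Ca2+ liberation was read by FLIPR. IC50 is the mean of at least three experiments.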
Take `N#C/C(=C\c1cn(CC(=O)O)c2ccccc12)C(=O)Nc1cccc(Br)c1`: the 50% inhibitory concentration (IC50) came to 600 nM.

The values are drawn from ChEMBL document CHEMBL2390869, “Evolution of novel tricyclic CRTh2 receptor antagonists from a (E)-2-cyano-3-(1H-indol-3-yl)acrylamide scaffold” (Bioorg Med Chem Lett, 2013).
